{"data": "Measured values of several laboratories", "target": "Ephrin type-A receptor 5 (EPHA5, Homo sapiens, UniProt P54756)", "note": "Compare with care: the assays were run in different laboratories."}
{"SMILES": "O=C(Nc1cnn(-c2csc(C(=O)NC3COC3)c2)c1)Nc1c(F)cccc1Cl", "assay": "enzyme activity, inhibitor", "setting": "5 µM", "endpoint": "remaining activity", "value": "95%"}
{"SMILES": "CNCc1ccccc1-c1csc([C@H](C)Nc2nc(C)nc3cc(OC)c(OC)cc23)c1", "assay": "cell-free assay, competition with immobilised ligand", "setting": "1 µM", "endpoint": "remaining binding", "value": "100%"}
{"SMILES": "COc1cc(-c2cc(-c3ccc(N4CCNCC4)cc3)cnc2C)cc(OC)c1OC", "assay": "enzyme activity, inhibitor", "setting": "1 µM", "endpoint": "inhibition", "value": "4%"}
{"SMILES": "CNC(=O)c1cc(Oc2ccc(NC(=O)Nc3ccc(Cl)c(C(F)(F)F)c3)cc2)ccn1", "assay": "enzyme activity, inhibitor", "setting": "10 µM", "endpoint": "inhibition", "value": "92%"}
{"SMILES": "Cc1ccc(C(=O)Nc2ccc(CN3CCN(C)CC3)c(C(F)(F)F)c2)cc1C#Cc1cnc2cccnn12", "assay": "cell-free assay", "setting": "23.5 nM", "endpoint": "remaining signal", "value": "31%"}
{"SMILES": "C[C@H](NC(=O)c1cnc2n1[C@](C)(Cc1ccc(C#N)cc1)C(=O)N2c1cc(Cl)c(F)c(Cl)c1)C(=O)NC1(c2ccccn2)CC1", "assay": "cell-free assay, competition with immobilised ligand", "setting": "1 µM", "endpoint": "remaining binding", "value": "100%"}
{"SMILES": "Cc1ccc(Nc2nccc(N(C)c3ccc4c(C)n(C)nc4c3)n2)cc1S(N)(=O)=O", "assay": "enzyme activity, inhibitor", "setting": "10 µM", "endpoint": "inhibition", "value": "70%"}
{"SMILES": "Cc1cnc(NC2CCOCC2)nc1-n1cnc(C(=O)NC(CN)c2cc(F)cc(Cl)c2)c1 (centres unmarked)", "assay": "enzyme activity, inhibitor, radiometric", "setting": "1 µM", "endpoint": "remaining activity", "value": "92%"}
{"SMILES": "O=c1nc(-c2ccccn2)sc2ccccc12", "assay": "cell-free assay, competition with immobilised ligand", "setting": "1 µM", "endpoint": "remaining binding", "value": "94%"}
{"SMILES": "Oc1ccc(-c2nc(-c3ccncc3)c(-c3ccc(F)cc3)[nH]2)cc1", "assay": "cell-free assay", "setting": "0.5 µM", "endpoint": "remaining signal", "value": "90.7%"}
{"SMILES": "Cc1ccc(NC(=O)c2ccc(C)c(C(F)(F)F)c2)cc1C#Cc1nn(C2CCC(O)CC2)c2ncnc(N)c12 (centres unmarked)", "assay": "cell-free assay", "setting": "10 µM", "endpoint": "remaining signal", "value": "-1%"}
{"SMILES": "CN1CC(Oc2cnc(C#N)cc2-c2ccn3nc(NC(=O)C4CC4)cc3c2)C1", "assay": "enzyme activity, inhibitor", "setting": "1 µM", "endpoint": "inhibition", "value": "10%"}
{"SMILES": "Cc1cc(-n2nc(Cc3cc(F)cc(C(F)(F)F)c3)nc2C)ccc1C(N)=O", "assay": "cell-free assay, competition with immobilised ligand", "setting": "1 µM", "endpoint": "remaining binding", "value": "100%"}
{"SMILES": "CC(C)(C)c1nc2c(s1)c1nc(N)ncc1c1ccc(NS(=O)(=O)c3c(F)cccc3F)c(F)c12", "assay": "enzyme activity, inhibitor, radiometric", "setting": "1 µM", "endpoint": "remaining activity", "value": "109%"}
{"SMILES": "COc1cc2ncnc(Nc3ccc(Oc4ccccc4)cc3C)c2cc1OC", "assay": "enzyme activity, inhibitor", "setting": "1 µM", "endpoint": "inhibition", "value": "5%"}
{"SMILES": "CS(=O)(=O)NCC[C@H](NC(=O)c1cncc2c1cnn2-c1ccc(F)cc1)c1ccnc(S(C)(=O)=O)c1", "assay": "cell-free assay, competition with immobilised ligand", "setting": "1 µM", "endpoint": "remaining binding", "value": "100%"}
{"SMILES": "O=C1Nc2ccc(Cl)cc2C1=Cc1cc(Cl)c(O)c(Cl)c1", "assay": "cell-free assay", "setting": "0.5 µM", "endpoint": "remaining signal", "value": "99.4%"}
